# Assay results taken from ChEMBL document CHEMBL1817578, “2-({6-[(3R)-3-amino-3-methylpiperidine-1-yl]-1,3-dimethyl-2,4-dioxo-1,2,3,4-tetrahydro-5H-pyrrolo[3,2-d]pyrimidine-5-yl}methyl)-4-fluorobenzonitrile (DSR-12727): a potent, orally active dipeptidyl peptidase IV inhibitor without mechanism-based inactivation of CYP3A” (Bioorg Med Chem, 2011).
# Assays:
# [1] = target: T1, Muscarinic acetylcholine receptor M2 (Homo sapiens, UniProt P08172); assay: Binding affinity to muscarinic receptor 2
# T1 sequence (P08172 whole entry): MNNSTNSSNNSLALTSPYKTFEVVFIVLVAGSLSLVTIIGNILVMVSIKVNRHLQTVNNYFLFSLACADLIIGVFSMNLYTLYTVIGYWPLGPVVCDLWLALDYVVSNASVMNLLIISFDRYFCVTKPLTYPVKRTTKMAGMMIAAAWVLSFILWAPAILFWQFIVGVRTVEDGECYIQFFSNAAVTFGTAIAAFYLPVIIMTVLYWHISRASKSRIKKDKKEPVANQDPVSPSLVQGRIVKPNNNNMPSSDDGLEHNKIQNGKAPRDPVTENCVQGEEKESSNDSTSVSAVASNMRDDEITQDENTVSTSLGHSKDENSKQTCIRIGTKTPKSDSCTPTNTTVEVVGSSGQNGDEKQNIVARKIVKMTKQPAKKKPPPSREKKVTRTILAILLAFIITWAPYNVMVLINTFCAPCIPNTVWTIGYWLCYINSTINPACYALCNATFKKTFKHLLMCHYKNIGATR
# [2] = target: T2, Muscarinic acetylcholine receptor M1 (Homo sapiens, UniProt P11229); assay: Binding affinity to muscarinic receptor 1
# T2 sequence (P11229 whole entry): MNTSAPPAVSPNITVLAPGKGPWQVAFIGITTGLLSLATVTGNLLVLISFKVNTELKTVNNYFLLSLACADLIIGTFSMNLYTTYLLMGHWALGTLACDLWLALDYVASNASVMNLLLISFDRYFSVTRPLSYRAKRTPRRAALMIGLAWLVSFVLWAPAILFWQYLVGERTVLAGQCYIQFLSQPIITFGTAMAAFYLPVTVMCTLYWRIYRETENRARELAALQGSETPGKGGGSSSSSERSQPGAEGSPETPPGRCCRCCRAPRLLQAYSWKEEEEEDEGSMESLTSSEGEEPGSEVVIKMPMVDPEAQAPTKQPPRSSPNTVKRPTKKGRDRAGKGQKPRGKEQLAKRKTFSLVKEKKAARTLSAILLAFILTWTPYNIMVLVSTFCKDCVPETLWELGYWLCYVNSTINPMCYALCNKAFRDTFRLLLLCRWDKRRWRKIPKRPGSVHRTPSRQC
# [3] = tested on: Rattus norvegicus; assay: Antidiabetic activity in po dosed Zucker fatty rat assessed as reduction of blood glucose level pretreated 30 mins before glucose challenge by oral glucose tolerance test; type: functional, organism-based
# Method in brief: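 Male Zucker fatty rats, 10 weeks old, fasted 24 h, with Zucker lean rats as reference. Oral dose of 0.03–1.0 mg/kg in 0.5% methylcellulose, or vehicle alone, 30 min before oral glucose at 2 g/kg. Tail blood taken at -30, 0, 10, 30, 60 and 120 min and deproteinized with perchloric acid. Glucose measured by colorimetric kit (A505–A700) in duplicate. AUC over 0–120 min; n = 4–9; Dunnett test.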
# [4] = Plasma protein binding in human; type: ADME, cell-free; conditions: read-out: PPB (converted)
# [5] = Cmax in dog at 3 mg/kg, po; type: ADME, organism-based, Canis lupus familiaris; design: dose 3 mg/kg, route oral; conditions: in vivo
# [6] = Oral bioavailability in monkey at 3 mg/kg, po; type: ADME, organism-based, Macaca mulatta; conditions: rhesus monkey, in vivo
# [7] = Oral bioavailability in dog at 3 mg/kg, po; type: ADME, organism-based, Canis lupus familiaris; conditions: in vivo
# [8] = Half life in rat at 3 mg/kg, po; type: ADME, organism-based; design: dose 3 mg/kg, route oral; conditions: in vivo
# [9] = Toxicity in monkey assessed as organ toxicity after 2 weeks repeated dosage; type: organism-based, Macaca mulatta; conditions: rhesus monkey, in vivo
# Method in brief: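 2-week repeated-dose toxicity study; rats n = 5 per sex, monkeys n = 1 per sex.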
# [10] = Half life in dog at 3 mg/kg, po; type: ADME, organism-based, Canis lupus familiaris; design: dose 3 mg/kg, route oral; conditions: in vivo
# [11] = Volume of distribution at steady state in rat at 1 mg/kg, iv; type: ADME, organism-based; design: dose 1 mg/kg, route intravenous; conditions: in vivo, read-out: Vdss
# [12] = target: T3, Cytochrome P450 1A2 (Homo sapiens, UniProt P05177); assay: Inhibition of CYP1A2; type: ADME
# T3 sequence (P05177 whole entry): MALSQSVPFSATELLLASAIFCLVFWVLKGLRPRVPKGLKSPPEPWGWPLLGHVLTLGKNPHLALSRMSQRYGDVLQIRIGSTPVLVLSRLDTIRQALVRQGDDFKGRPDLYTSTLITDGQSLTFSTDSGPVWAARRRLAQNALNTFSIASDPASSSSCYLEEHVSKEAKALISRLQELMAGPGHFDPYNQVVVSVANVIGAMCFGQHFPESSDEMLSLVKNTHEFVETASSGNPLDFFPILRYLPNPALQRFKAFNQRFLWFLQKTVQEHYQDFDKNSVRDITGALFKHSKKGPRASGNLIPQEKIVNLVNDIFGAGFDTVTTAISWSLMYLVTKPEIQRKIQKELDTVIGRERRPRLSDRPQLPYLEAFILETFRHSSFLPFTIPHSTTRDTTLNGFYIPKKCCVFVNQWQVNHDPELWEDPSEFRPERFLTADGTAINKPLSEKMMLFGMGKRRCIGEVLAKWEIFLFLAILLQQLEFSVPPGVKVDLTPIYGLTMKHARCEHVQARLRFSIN
# [13] = Volume of distribution at steady state in dog at 1 mg/kg, iv; type: ADME, organism-based, Canis lupus familiaris; design: dose 1 mg/kg, route intravenous; conditions: in vivo, read-out: Vdss
# [14] = Cmax in Zucker fatty rat at 3 mg/kg, po after 3 hrs; type: ADME, organism-based; design: dose 3 mg/kg, route oral; conditions: in vivo
# [15] = AUC in Zucker fatty rat at 3 mg/kg, po after 3 hrs; type: ADME, organism-based; design: time < 3 hr, dose 3 mg/kg, route oral; conditions: plasma
# [16] = Clearance in dog at 1 mg/kg, iv; type: ADME, organism-based, Canis lupus familiaris; design: dose 1 mg/kg, route intravenous; conditions: in vivo
# [17] = Plasma protein binding in dog; type: ADME, cell-free, Canis lupus familiaris; conditions: read-out: PPB (converted)
# [18] = Plasma protein binding in monkey; type: ADME, cell-free, Macaca mulatta; conditions: rhesus monkey, read-out: PPB (converted)
# [19] = Solubility of the compound in buffered water at pH 1.2 to 6.8; type: physicochemical
# Method in brief: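 Free amine form dissolved in buffered water at pH 1.2, 5.5 and 6.8.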
# [20] = target: T4, Cytochrome P450 2A6 (Homo sapiens, UniProt P11509); assay: Inhibition of CYP2A6; type: ADME
# T4 sequence (P11509 whole entry): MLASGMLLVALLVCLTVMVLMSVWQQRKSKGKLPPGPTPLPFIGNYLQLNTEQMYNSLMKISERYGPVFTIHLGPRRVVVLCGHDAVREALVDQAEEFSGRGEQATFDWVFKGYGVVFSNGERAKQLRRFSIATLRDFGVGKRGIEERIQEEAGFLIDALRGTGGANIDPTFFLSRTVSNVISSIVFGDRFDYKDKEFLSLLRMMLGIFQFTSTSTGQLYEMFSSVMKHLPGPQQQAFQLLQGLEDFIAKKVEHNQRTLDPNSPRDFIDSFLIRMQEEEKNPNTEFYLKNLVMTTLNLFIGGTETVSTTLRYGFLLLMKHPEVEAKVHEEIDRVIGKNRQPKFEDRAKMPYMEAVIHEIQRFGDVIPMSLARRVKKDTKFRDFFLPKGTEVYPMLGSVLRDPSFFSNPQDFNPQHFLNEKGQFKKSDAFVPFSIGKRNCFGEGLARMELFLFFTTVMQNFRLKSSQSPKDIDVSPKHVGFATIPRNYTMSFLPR
# [21] = Half life in monkey at 1 mg/kg, iv; type: ADME, organism-based, Macaca mulatta; design: dose 1 mg/kg, route intravenous; conditions: rhesus monkey, in vivo
# [22] = Half life in rat at 1 mg/kg, iv; type: ADME, organism-based; design: dose 1 mg/kg, route intravenous; conditions: in vivo
smiles,measurement,setting,value
Cn1c(=O)c2c(cc(N3CCC[C@@](C)(N)C3)n2Cc2cc(F)ccc2C#N)n(C)c1=O,IC50,[1],> 10 µM
same,IC50,[2],> 10 µM
same,Activity,[3],Dose-dependent effect
same,fraction unbound,[4],0.27
same,Cmax,[5],245 ng/mL
same,bioavailability,[6],38%
same,bioavailability,[7],91%
same,half-life,[8],3.3 h
same,NOAEL at 336 h,[9],60 mg/kg/day
same,half-life,[10],3.9 h
same,Vd,[11],6.5 L/kg
same,IC50,[12],> 50 µM
same,Vd,[13],5.8 L/kg
same,Cmax,[14],309 ng/mL
same,AUC at 3 h,[15],2170 ng·h/mL
same,clearance,[16],29 mL/min/kg
same,fraction unbound,[17],0.41
same,fraction unbound,[18],0.31
same,solubility,[19],> 1000 µg/mL
same,IC50,[20],> 50 µM
same,half-life,[21],4.8 h
same,half-life,[22],4.1 h
